Two molecules from ChEMBL document CHEMBL3352791, “Thioaryl naphthylmethanone oxime ether analogs as novel anticancer agents” (J Med Chem, 2014) can be followed below.

SMILES strings stand for the structures. Activity calls are given as the source filed them. The rule behind the calls is not given here.

Assay [1] deals with MDA-MB-231. Kind of assay: Cell cycle arrest in human […] cells assessed as accumulation at G2 phase at 5 uM by propidium iodide staining by FACS analysis (reference value: 22.74%). It counts as functional.
The subject of assay [2] is MCF7. Kind of assay: Cell cycle arrest in human […] cells assessed as accumulation at subG1 phase at 5 uM by propidium iodide staining by FACS analysis (reference value: 0.1%). Format: functional. (In general: Flow cytometry measures light scatter and fluorescence of single cells or particles in a stream.)
In assay [3] the test system is MCF7. Kind of assay: Cell cycle arrest in human […] cells assessed as accumulation at G2 phase at 2.5 uM by propidium iodide staining by FACS analysis (reference value: 10.96%). Format: functional.
Assay [4] can be described thus: Antiproliferative activity against human HCT116 cells after 24 hrs by MTT assay. It counts as functional, cell-based. The settings on record: HCT-116, 24 h. The procedure, abridged:
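MTT viability: cells seeded at 1×10^4 per well in DMEM with 10% FBS, left to adhere overnight, then serum-starved 4 h. Compounds were given at a range of doses, with 0.1% DMSO vehicle as control. EC50 was taken from dose-response curves spanning 100nM-50µM. Data are mean ± SEM from at least three independent experiments.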
(In general: Tetrazolium dyes change colour on reduction, which living cells bring about.)

For assay [5], the system named is MDA-MB-231. Kind of assay: Cell cycle arrest in human […] cells assessed as accumulation at G1 phase at 2.5 uM by propidium iodide staining by FACS analysis (reference value: 63.74%). It counts as functional.
Assay [6] deals with MCF7. Kind of assay: Cell cycle arrest in human […] cells assessed as accumulation at G2 phase at 5 uM by propidium iodide staining by FACS analysis (reference value: 10.96%). Format: functional.
The test system of assay [7] is MDA-MB-231. Nature of the assay: Cell cycle arrest in human […] cells assessed as accumulation at S phase at 2.5 uM by propidium iodide staining by FACS analysis (reference value: 13.72%). It counts as functional.
The subject of assay [8] is MDA-MB-231. Nature of the assay: Antiproliferative activity against human […] cells assessed as absence of growth recovery treated > 5 uM for 24 hrs followed by maintained in drug free medium for 72 hrs by MTT assay. Format: functional, cell-based.
For assay [9], the system named is MCF7. Nature of the assay: Induction of apoptosis in human […] cells assessed as caspase 3 activation at 2.5 to 7.5 uM by Caspase-Glo assay. Format: functional, cell-based. The procedure, abridged:
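Caspase-3 activity by Caspase-Glo 3 luminescent kit.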

Assay [10] concerns the target Angiopoietin-1 receptor (Homo sapiens) (UniProt Q02763). Kind of assay: Inhibition of Tie2 (unknown origin) at 10 uM. The procedure, abridged:
(§1)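 Cell-free kinase profiling was run as a standard 33P-ATP-based in vitro kinase assay.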

In assay [11] the target is Epidermal growth factor receptor (Homo sapiens) (UniProt P00533). Nature of the assay: Inhibition of EGF-induced EGFR phosphorylation at Tyr992 in human MCF7 cells at 1 uM by ELISA. It counts as cell-based. Background: An ELISA detects its analyte on a solid surface through an enzyme-linked reagent.
In assay [12] the target is T1, Signal transducer and activator of transcription 1-alpha/beta (Homo sapiens) (UniProt P42224).
T1 sequence (whole entry): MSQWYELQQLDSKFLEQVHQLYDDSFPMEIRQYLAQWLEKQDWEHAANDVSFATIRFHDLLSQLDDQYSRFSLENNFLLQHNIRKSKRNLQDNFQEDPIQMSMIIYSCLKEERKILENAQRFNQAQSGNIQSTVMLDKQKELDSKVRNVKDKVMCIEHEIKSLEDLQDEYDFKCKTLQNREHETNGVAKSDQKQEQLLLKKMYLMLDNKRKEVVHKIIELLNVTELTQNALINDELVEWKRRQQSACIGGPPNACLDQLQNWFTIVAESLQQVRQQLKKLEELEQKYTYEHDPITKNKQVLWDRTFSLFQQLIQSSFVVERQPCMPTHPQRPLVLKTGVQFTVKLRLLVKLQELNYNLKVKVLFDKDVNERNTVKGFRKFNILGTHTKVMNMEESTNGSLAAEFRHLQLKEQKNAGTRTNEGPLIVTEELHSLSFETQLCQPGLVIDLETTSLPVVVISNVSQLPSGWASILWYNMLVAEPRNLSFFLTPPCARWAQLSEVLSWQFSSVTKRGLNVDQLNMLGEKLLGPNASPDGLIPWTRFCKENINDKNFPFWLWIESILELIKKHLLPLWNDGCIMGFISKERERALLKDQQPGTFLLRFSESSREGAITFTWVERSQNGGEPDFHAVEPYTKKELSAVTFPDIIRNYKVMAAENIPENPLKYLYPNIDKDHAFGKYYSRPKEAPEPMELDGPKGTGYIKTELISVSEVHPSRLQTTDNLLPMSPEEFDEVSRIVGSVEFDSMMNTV
Kind of assay: Inhibition of EGF-induced STAT1 phosphorylation in human MCF7 cells at 1 uM by ELISA. Format: cell-based.

The test system of assay [13] is MCF7. Kind of assay: Cytotoxicity against human […] cells assessed as cell viability at 5 uM by MTT assay in presence of z-IETD-FMK caspase-8 inhibitor. It counts as functional, cell-based. The procedure, abridged: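 Cells seeded 1×10^4/well in DMEM with 10% FBS, adhered overnight, serum-starved 4 h; pre-incubated 2 h with Z-IETD-FMK or Z-LEHD-FMK (10µM each), then 5μM compound for a further 24 h; viability by MTT.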

For a further assay, the system named is DLD-1. Kind of assay: Antitumor activity against human DLD1 cells assessed as reduction in CD133 positive in colon cancer stem cells after 24 hrs by flow cytometry. Format: functional, cell-based.
The target of assay [14] is T2, Mitogen-activated protein kinase; ERK1/ERK2 (Homo sapiens) (UniProt P27361+P28482). Kind of assay: Inhibition of basal level ERK1/2 phosphorylation in human MCF7 cells at 1 uM by ELISA. It counts as cell-based.
For assay [15], the system named is MCF7. Nature of the assay: Antiproliferative activity against human […] cells assessed as absence of growth recovery treated > 5 uM for 24 hrs followed by maintained in drug free medium for 72 hrs by MTT assay. It counts as functional, cell-based.
Assay [16] concerns the target Focal adhesion kinase 1 (Homo sapiens) (UniProt Q05397). Nature of the assay: Inhibition of basal level FAK phosphorylation at Tyr397 in human MDA-MB-231 cells at 1 uM by ELISA. Format: cell-based.
The subject of assay [17] is Mast/stem cell growth factor receptor Kit (Homo sapiens), P10721 [D816V]. Nature of the assay: Inhibition of cKit D816V mutant (unknown origin) at 10 uM. The procedure, abridged:
as §1

The target of assay [18] is T2, Mitogen-activated protein kinase; ERK1/ERK2 (Homo sapiens). Nature of the assay: Inhibition of EGF-induced ERK1/2 phosphorylation in human MDA-MB-231 cells at 1 uM by ELISA. Format: cell-based.
Assay [19] concerns MDA-MB-231. Kind of assay: Induction of cAMP level in human MDA-MB-231 cells at 0.1 to 25 uM. Format: functional, cell-based. The procedure, abridged:
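MDA-MB-231 cells serum-starved for 4 h, treated with 500μM IBMX for 30 min, then exposed to compound for a further 30 min. Cellular cAMP read by HTRF kit.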

The target in assay [20] is Epidermal growth factor receptor (Homo sapiens) (UniProt P00533). Nature of the assay: Inhibition of EGFR phosphorylation at Tyr790 (unknown origin) at 10 uM.
For assay [21] the target is unchanged. Kind of assay: Inhibition of EGF-induced EGFR phosphorylation at Tyr845 in human MDA-MB-231 cells at 1 uM by ELISA. Format: cell-based. The procedure, abridged:
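MDA-MB-231 cells pretreated 1 h in serum-free medium, then EGF-stimulated for 15 min and lysed. Equal lysate protein (Bradford) assayed by ELISA kits for p-EGFR (Tyr1068, Tyr845, Tyr1173) and p-HER2. Absorbance read at 450 nm, normalized to total EGFR or HER2.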

Chain of Epidermal growth factor receptor (Homo sapiens) (P00533 whole entry): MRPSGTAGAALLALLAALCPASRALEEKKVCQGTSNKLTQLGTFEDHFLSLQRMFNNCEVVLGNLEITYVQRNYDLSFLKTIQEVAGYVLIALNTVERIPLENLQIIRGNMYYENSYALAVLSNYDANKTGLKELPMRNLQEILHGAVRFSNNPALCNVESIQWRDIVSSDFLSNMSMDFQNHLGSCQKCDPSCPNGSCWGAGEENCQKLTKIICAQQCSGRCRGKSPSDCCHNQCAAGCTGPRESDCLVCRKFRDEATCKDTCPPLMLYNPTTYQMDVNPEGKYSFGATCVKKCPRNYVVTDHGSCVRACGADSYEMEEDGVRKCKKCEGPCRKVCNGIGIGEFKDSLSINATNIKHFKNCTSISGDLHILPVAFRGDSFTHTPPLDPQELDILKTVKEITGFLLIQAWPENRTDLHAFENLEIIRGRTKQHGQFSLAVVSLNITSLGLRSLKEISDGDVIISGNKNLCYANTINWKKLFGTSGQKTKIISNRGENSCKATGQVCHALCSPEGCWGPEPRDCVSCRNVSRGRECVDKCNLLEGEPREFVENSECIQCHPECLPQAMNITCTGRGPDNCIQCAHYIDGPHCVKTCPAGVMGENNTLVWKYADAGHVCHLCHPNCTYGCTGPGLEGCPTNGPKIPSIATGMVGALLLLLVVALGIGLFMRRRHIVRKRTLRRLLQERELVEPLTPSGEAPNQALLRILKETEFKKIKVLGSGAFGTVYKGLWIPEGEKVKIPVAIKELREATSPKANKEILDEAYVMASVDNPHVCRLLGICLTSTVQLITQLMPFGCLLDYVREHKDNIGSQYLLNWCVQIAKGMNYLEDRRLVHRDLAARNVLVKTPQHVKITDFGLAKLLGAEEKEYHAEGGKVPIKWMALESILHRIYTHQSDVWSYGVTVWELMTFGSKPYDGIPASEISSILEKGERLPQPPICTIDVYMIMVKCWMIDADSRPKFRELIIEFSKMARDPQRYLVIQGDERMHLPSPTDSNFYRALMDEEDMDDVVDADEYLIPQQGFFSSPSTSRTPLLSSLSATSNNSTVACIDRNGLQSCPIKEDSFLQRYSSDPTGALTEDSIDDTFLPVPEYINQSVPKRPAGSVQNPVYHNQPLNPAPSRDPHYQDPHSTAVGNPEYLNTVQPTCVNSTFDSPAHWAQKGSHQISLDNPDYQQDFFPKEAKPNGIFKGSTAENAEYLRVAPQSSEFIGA
T2 sequence (P27361 whole entry, looked up): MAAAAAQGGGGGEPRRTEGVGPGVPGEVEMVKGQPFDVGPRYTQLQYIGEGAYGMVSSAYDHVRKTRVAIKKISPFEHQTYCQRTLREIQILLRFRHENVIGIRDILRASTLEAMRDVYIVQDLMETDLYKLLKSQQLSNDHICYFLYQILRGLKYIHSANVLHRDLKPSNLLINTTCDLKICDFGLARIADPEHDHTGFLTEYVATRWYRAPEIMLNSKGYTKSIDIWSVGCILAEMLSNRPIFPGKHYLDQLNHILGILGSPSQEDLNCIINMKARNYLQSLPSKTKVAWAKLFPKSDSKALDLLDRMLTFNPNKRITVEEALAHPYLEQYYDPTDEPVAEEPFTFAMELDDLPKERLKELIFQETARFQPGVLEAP
T2 sequence (P28482 whole entry, looked up): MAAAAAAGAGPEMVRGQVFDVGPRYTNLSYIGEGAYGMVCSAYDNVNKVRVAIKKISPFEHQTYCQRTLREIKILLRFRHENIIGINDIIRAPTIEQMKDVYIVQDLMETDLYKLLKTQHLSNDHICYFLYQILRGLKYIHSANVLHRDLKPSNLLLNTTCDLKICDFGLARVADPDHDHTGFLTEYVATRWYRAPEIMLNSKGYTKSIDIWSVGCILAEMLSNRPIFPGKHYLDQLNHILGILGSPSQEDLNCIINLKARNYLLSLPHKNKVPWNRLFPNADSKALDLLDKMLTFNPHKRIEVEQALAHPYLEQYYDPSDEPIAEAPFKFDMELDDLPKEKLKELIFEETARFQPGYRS
Chain of Focal adhesion kinase 1 (Homo sapiens) (Q05397 2-1052 limits assumed): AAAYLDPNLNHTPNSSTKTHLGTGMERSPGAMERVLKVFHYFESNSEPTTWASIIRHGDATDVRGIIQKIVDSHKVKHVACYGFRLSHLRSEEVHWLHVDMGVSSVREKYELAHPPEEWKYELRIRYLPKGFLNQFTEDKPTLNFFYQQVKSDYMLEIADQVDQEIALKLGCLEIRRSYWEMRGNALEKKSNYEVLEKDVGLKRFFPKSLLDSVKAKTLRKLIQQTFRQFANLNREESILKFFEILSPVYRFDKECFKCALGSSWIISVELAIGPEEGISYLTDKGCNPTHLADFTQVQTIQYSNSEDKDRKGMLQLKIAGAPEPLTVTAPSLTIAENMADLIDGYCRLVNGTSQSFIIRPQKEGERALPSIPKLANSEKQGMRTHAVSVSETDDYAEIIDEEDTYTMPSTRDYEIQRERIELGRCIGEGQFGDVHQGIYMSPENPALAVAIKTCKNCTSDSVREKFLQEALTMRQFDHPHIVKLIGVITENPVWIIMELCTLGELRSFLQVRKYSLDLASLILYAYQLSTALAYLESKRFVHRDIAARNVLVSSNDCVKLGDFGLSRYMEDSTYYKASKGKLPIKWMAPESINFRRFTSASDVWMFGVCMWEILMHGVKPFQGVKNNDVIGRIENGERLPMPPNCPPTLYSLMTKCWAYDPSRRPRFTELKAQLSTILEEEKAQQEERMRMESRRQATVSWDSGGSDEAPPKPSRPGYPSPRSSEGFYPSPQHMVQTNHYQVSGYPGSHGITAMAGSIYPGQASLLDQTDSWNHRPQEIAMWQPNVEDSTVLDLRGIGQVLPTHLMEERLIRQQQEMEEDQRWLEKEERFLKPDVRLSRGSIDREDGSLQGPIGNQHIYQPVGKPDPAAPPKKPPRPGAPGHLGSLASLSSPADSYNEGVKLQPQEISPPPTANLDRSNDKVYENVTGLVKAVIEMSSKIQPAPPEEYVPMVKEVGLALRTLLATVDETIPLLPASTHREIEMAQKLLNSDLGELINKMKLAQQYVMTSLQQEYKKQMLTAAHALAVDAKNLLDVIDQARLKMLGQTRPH
Chain of Mast/stem cell growth factor receptor Kit (Homo sapiens), P10721 [D816V] (P10721 whole entry D816V): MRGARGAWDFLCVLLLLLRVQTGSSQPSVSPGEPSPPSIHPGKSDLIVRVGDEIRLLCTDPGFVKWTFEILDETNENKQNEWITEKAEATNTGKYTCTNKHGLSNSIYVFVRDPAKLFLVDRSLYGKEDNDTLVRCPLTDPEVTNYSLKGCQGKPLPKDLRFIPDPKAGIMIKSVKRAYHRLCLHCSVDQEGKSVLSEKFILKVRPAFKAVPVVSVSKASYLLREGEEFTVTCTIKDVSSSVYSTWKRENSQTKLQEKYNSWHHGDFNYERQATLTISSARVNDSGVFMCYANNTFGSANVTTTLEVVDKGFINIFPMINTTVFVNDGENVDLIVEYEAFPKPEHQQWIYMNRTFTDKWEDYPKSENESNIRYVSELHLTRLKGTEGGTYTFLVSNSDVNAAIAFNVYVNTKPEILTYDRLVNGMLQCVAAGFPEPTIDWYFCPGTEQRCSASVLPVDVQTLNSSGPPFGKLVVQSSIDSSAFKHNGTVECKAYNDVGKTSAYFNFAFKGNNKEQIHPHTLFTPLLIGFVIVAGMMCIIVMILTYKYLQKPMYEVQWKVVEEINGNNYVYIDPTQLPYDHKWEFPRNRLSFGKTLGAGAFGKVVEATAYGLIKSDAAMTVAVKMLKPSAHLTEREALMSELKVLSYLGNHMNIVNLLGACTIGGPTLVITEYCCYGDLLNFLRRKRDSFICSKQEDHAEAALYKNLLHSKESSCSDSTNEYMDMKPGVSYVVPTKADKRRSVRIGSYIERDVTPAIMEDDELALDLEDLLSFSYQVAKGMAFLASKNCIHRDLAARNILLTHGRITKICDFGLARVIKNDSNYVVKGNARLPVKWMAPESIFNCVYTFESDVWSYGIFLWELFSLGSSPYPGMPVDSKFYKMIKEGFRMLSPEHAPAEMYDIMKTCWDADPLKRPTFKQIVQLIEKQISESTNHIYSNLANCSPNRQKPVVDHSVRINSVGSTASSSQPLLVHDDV
Chain of Angiopoietin-1 receptor (Homo sapiens) (Q02763 whole entry): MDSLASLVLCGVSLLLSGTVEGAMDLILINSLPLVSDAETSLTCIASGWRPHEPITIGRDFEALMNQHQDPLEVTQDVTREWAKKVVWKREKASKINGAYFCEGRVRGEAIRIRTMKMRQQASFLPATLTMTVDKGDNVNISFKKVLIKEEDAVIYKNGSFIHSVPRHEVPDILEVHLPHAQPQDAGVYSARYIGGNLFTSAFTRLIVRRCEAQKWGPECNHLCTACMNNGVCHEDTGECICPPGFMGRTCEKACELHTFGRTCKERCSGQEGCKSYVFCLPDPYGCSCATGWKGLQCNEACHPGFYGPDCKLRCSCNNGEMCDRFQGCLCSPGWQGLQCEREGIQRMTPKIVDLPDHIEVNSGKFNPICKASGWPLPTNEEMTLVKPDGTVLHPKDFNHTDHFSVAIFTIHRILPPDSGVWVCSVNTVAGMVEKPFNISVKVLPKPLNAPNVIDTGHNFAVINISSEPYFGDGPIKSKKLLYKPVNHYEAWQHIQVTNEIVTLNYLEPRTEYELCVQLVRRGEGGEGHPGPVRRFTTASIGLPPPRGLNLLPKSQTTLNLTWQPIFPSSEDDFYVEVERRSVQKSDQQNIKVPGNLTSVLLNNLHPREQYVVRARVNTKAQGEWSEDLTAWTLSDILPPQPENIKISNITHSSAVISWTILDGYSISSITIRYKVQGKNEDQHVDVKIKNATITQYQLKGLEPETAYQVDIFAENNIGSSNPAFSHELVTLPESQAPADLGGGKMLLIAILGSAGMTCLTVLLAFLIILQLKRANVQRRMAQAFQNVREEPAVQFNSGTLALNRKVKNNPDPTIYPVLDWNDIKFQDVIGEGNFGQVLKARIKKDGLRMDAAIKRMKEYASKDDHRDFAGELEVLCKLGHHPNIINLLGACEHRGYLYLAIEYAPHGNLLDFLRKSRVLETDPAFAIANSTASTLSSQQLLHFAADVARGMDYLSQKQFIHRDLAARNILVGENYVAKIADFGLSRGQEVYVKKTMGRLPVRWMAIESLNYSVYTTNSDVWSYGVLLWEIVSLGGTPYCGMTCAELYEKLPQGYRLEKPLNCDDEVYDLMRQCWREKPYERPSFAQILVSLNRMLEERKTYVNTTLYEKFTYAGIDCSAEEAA

With `CCN(CC)CCO/N=C(\c1ccc(SC)cc1)c1cccc2ccccc12.O=C(O)C(=O)O`, the Activity is 8.5% in the assay on MDA-MB-231 [1]; 0.9% with MCF7 [2]; 12.46% in the assay on MCF7 [3]; 80.13% in the assay on MDA-MB-231 [5]; 11.48% in the assay with MCF7 [6]; 13.65% in the assay with MDA-MB-231 [7]. Moreover, the EC50 in assay [4] amounted to 7.7 µM.
Regarding `CCN(CC)CCO/N=C(\c1ccc(SC)cc1)c1cccc2ccccc12`, the result in the assay on MDA-MB-231 [8], with MCF7 [15] and in the assay with MDA-MB-231 [19] was Active. Also, the outcome in the assay on MCF7 [9] and in the assay with MCF7 [13] was inactive. Besides, the inhibition result in [10], in assay [12], in assay [17] and in assay [20] was “inactive” throughout. Moreover, the inhibition result (in [11]; in the assay with DLD-1; in assay [14]; in [16]; in [18]; in [21]) was “Active” in each case.

One may read the EC50 as the concentration giving half of the maximal effect. A lower EC50 goes with higher potency in that assay.
